Laboratory results as given in ChEMBL document CHEMBL4665823, “Assessing the Perturbing Effects of Drugs on Lipid Bilayers Using Gramicidin Channel-Based In Silico and In Vitro Assays” (J Med Chem, 2020).
The source made the active and inactive calls. No cut-off for these calls is given here.

Experiments:
Lipid bilayer [1] = assay: Induction of membrane perturbation in DC22:1PC LUV bilayer assessed as effect on potential of mean force by measuring reduction in deltaG for gramicidin mixture monomer to dimer and pure gramicidin-bilayer by fluorescence quenching assay
Lipid bilayer [2] = assay: Induction of membrane perturbation in DC22:1PC LUV bilayer assessed as change in deltaG for pure gramicidin monomer to dimer by fluorescence quenching assay (reference value: 0 kcal/mol)
Lipid bilayer [3] = assay: Induction of membrane perturbation in DC22:1PC LUV bilayer assessed as change in deltaG for gramicidin mixture monomer to dimer by fluorescence quenching assay (reference value: 0 kcal/mol)
Lipid bilayer [4] = assay: Induction of membrane perturbation in DC22:1PC LUV bilayer assessed as fluorescence quench rate by measuring increase in R(drug)/R(control) ratio by fluorescence quenching assay
How it was run: (§1)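 ANTS-loaded (25 mM) DC22:1PC LUVs with gD at gramicidin:lipid 1:2000, rehydrated to 10 mM lipid, 3 h equilibration, 1 min sonication. Drug-exposed vesicles were incubated ≥10 min at 25 °C in the dark, then mixed by stopped-flow with Tl+ quench buffer (50 mM TlNO3, pH 7). Fluorescence (ex 352, em >450 nm) was fitted to a stretched exponential; rate given relative to drug-free control.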

Lipid bilayer [5] = assay: Induction of membrane perturbation in DC22:1PC LUV bilayer assessed as fluorescence quench rate by measuring gramicidin mixture monomer to dimer equilibrium at 30 uM by fluorescence quenching assay; how it was run: as §1
Lipid bilayer [6] = assay: Induction of membrane perturbation in DC18:1PC LUV bilayer assessed as fluorescence quench rate by measuring gramicidin mixture monomer to dimer equilibrium at 30 uM by fluorescence quenching assay
How it was run: (§2)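 DC18:1PC LUVs (gramicidin mixture gD:lipid 1:40,000) loaded with 25 mM ANTS at 10 mM lipid, equilibrated 3 h at room temperature, sonicated 1 min, about 130 nm diameter. Drug added; samples held ≥10 min at 25 °C in the dark, then stopped-flow mixed with 50 mM TlNO3/94 mM NaNO3/10 mM HEPES, pH 7. Ex 352 nm, em >450 nm; quench rate from stretched-exponential fit.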

Lipid bilayer [7] = assay: Induction of membrane perturbation in DC20:1PC LUV bilayer assessed as fluorescence quench rate by measuring gramicidin mixture monomer to dimer equilibrium at 30 uM by fluorescence quenching assay
Lipid bilayer [8] = assay: Induction of membrane perturbation in DC22:1PC LUV bilayer assessed as effect on potential of mean force by measuring increase in deltaG for gramicidin mixture monomer to dimer and pure gramicidin-bilayer by fluorescence quenching assay
How it was run: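 ΔΔG(monomer↔dimer) was derived from Tl+/ANTS quench-rate ratios in DC22:1PC LUVs at 1:2000 gramicidin:lipid. Ratios were adjusted for estimated bilayer drug mole fraction and extrapolated linearly to a drug:lipid ratio of 0.084, matching the coarse-grained simulations. Stopped-flow was run at 25 °C.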

Lipid bilayer [9] = assay: Induction of membrane perturbation in DC22:1PC LUV bilayer assessed as fluorescence quench rate by measuring reduction in R(drug)/R(control) ratio by fluorescence quenching assay
Lipid bilayer [10] = assay: Induction of membrane perturbation in DC22:1PC LUV bilayer assessed as fluorescence quench rate by measuring gramicidin mixture monomer to dimer equilibrium at 30000 uM by fluorescence quenching assay
Lipid bilayer [11] = assay: Induction of membrane perturbation in DC20:1PC LUV bilayer assessed as fluorescence quench rate by measuring gramicidin mixture monomer to dimer equilibrium at 30000 uM by fluorescence quenching assay
Lipid bilayer [12] = assay: Induction of membrane perturbation in DC18:1PC LUV bilayer assessed as fluorescence quench rate by measuring gramicidin mixture monomer to dimer equilibrium at 30000 uM by fluorescence quenching assay
Lipid bilayer [13] = assay: Induction of membrane perturbation in DC22:1PC LUV bilayer assessed as fluorescence quench rate by measuring gramicidin mixture monomer to dimer equilibrium at 1800 uM by fluorescence quenching assay; how it was run: as §1
Lipid bilayer [14] = assay: Induction of membrane perturbation in DC18:1PC LUV bilayer assessed as fluorescence quench rate by measuring gramicidin mixture monomer to dimer equilibrium at 1800 uM by fluorescence quenching assay; how it was run: as §2
Lipid bilayer [15] = assay: Induction of membrane perturbation in DC20:1PC LUV bilayer assessed as fluorescence quench rate by measuring gramicidin mixture monomer to dimer equilibrium at 1800 uM by fluorescence quenching assay
Lipid bilayer [16] = assay: Induction of membrane perturbation in DC18:1PC LUV bilayer assessed as effect on potential of mean force by measuring reduction in deltaG for gramicidin mixture monomer to dimer and pure gramicidin-bilayer by fluorescence quenching assay
Lipid bilayer [17] = assay: Induction of membrane perturbation in DC22:1PC LUV bilayer assessed as fluorescence quench rate by measuring gramicidin mixture monomer to dimer equilibrium at 100 uM by fluorescence quenching assay
Lipid bilayer [18] = assay: Induction of membrane perturbation in DC20:1PC LUV bilayer assessed as fluorescence quench rate by measuring gramicidin mixture monomer to dimer equilibrium at 100 uM by fluorescence quenching assay
Lipid bilayer [19] = assay: Induction of membrane perturbation in DC18:1PC LUV bilayer assessed as fluorescence quench rate by measuring gramicidin mixture monomer to dimer equilibrium at 100 uM by fluorescence quenching assay
Lipid bilayer [20] = assay: Induction of membrane perturbation in DC22:1PC LUV bilayer assessed as fluorescence quench rate by measuring increase in R(drug)/R(control) ratio at gD:lipid molar ratio of > 1:400 in presence of 10 mol % cholesterol by fluorescence quenching assay
How it was run: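 Cholesterol added at 10 mol % before LUV formation; DC22:1PC vesicles made with gD:lipid molar ratios between 1:200 and 1:2000, ANTS-loaded. Tl+ influx was followed by stopped-flow fluorescence quench at 25 °C (ex 352 nm, em >450 nm), and traces were fitted to a stretched exponential.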

Lipid bilayer [21] = assay: Induction of membrane perturbation in DC20:1PC LUV bilayer assessed as fluorescence quench rate by measuring gramicidin mixture monomer to dimer equilibrium at 10 uM by fluorescence quenching assay
Lipid bilayer [22] = assay: Induction of membrane perturbation in DC22:1PC LUV bilayer assessed as fluorescence quench rate by measuring gramicidin mixture monomer to dimer equilibrium at 10 uM by fluorescence quenching assay; how it was run: as §1
Lipid bilayer [23] = assay: Induction of membrane perturbation in DC18:1PC LUV bilayer assessed as fluorescence quench rate by measuring gramicidin mixture monomer to dimer equilibrium at 10 uM by fluorescence quenching assay; how it was run: as §2
Lipid bilayer [24] = assay: Induction of membrane perturbation in DC22:1PC LUV bilayer assessed as fluorescence quench rate by measuring gramicidin mixture monomer to dimer equilibrium at 300 uM by fluorescence quenching assay; how it was run: as §1
Lipid bilayer [25] = assay: Induction of membrane perturbation in DC20:1PC LUV bilayer assessed as fluorescence quench rate by measuring gramicidin mixture monomer to dimer equilibrium at 300 uM by fluorescence quenching assay
Lipid bilayer [26] = assay: Induction of membrane perturbation in DC18:1PC LUV bilayer assessed as fluorescence quench rate by measuring gramicidin mixture monomer to dimer equilibrium at 300 uM by fluorescence quenching assay; how it was run: as §2

Row | SMILES | Activity (Lipid bilayer [1]) | deltaG (Lipid bilayer [2]) | deltaG (Lipid bilayer [3]) | Activity (Lipid bilayer [4]) | further results
1 | CC(C)(C)CC(C)(C)c1ccc(OCCOCCOCCOCCOCCOCCOCCOCCOCCOCCO)cc1 | Active | -1.5 kcal/mol | -1.6 kcal/mol | Dose-dependent effect | Activity (Lipid bilayer [5]): Active; Activity (Lipid bilayer [6]): inactive; Activity (Lipid bilayer [7]): inactive
2 | C1CCCCC1 | – | 0 kcal/mol | 0 kcal/mol | – | Activity (Lipid bilayer [8]): Active; Activity (Lipid bilayer [9]): Dose-dependent effect; Activity (Lipid bilayer [10]): Active; Activity (Lipid bilayer [11]): inactive; Activity (Lipid bilayer [12]): inactive
3 | CCCCCCCCO | Active | -0.4 kcal/mol | -0.3 kcal/mol | Dose-dependent effect | Activity (Lipid bilayer [13]): Active; Activity (Lipid bilayer [14]): inactive; Activity (Lipid bilayer [15]): inactive
4 | COc1cc(CNC(=O)CCCC/C=C/C(C)C)ccc1O | Active | -0.5 kcal/mol | -0.6 kcal/mol | – | Activity (Lipid bilayer [16]): Active; Activity (Lipid bilayer [17]): Active; Activity (Lipid bilayer [18]): inactive; Activity (Lipid bilayer [19]): inactive
5 | CC(C)CCC[C@@H](C)[C@H]1CC[C@H]2[C@@H]3CC=C4C[C@@H](O)CC[C@]4(C)[C@H]3CC[C@]12C | – | 2.5 kcal/mol | – | – | Activity (Lipid bilayer [8]): Active; Activity (Lipid bilayer [20]): Active
6 | CCCCCCCCCCCCOCCOCCOCCOCCOCCOCCO | Active | -1.4 kcal/mol | -1.5 kcal/mol | Dose-dependent effect | Activity (Lipid bilayer [21]): inactive; Activity (Lipid bilayer [22]): Active; Activity (Lipid bilayer [23]): inactive
7 | Oc1ccc(/C=C/c2cc(O)cc(O)c2)cc1 | Active | -1.7 kcal/mol | -1.8 kcal/mol | Dose-dependent effect | Activity (Lipid bilayer [5]): Active; Activity (Lipid bilayer [6]): inactive; Activity (Lipid bilayer [7]): inactive
8 | CCCCCCCCCCCCOP(=O)([O-])OCC[N+](C)(C)C | Active | -0.5 kcal/mol | -0.5 kcal/mol | Dose-dependent effect | Activity (Lipid bilayer [24]): Active; Activity (Lipid bilayer [25]): inactive; Activity (Lipid bilayer [26]): inactive
